Assay results published in ChEMBL document CHEMBL1145533, “Antimicrobial activities of ceragenins against clinical isolates of resistant Staphylococcus aureus” (2007).
Values after ≈ are worked out from the molar mass of the structure shown.

Assays:
Staphylococcus aureus [1] = assay: Antimicrobial activity against heterogeneous glycopeptide-intermediate Staphylococcus aureus by broth microdilution technique after 24 hrs; type: functional
Summary of the method: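 CLSI broth microdilution in Mueller-Hinton broth with Mg 12.5 mg/liter and Ca 25 mg/liter. […] MBC determined as well. hVISA isolates were identified by subpopulation analysis.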

Staphylococcus aureus [2] = assay: Antimicrobial activity against glycopeptide-intermediate Staphylococcus aureus by broth microdilution technique after 24 hrs; type: functional
Summary of the method: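 CLSI broth microdilution MIC and MBC in duplicate. Mueller-Hinton broth supplemented with Mg 12.5 mg/liter and Ca 25 mg/liter (Ca 50 mg/liter for daptomycin). Inoculum 5 × 10⁵ CFU/ml, 24 h at 35°C, tested up to 32.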

Staphylococcus aureus [3] = assay: Bactericidal killing activity against 8 to 9 log10 CFU/ml Staphylococcus aureus Mu50 at 4 times MIC by time-kill curve analysis; type: functional
Summary of the method: (§1)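 Time-kill in triplicate in Mueller-Hinton broth supplemented with Mg 12.5 mg/liter and Ca 25 mg/liter. Agent at 0.5×, 1×, 4× and 10× MIC. Starting inocula 5 × 10⁵ (about 6 log₁₀) or 1 × 10⁸ to 1 × 10⁹ CFU/ml. Samples at 0, 1, 4, 8 and 24 h, serially diluted in cold 0.9% NaCl or filtered to remove carryover. Counted by spiral plating on trypticase soy agar; detection limit 2 log₁₀ CFU/ml. Bactericidal = 99.9% kill.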

Staphylococcus aureus [4] = assay: Antibacterial activity against Staphylococcus aureus Mu3 assessed as bacterial density after 24 hrs by time-kill curve analysis; type: functional; summary of the method: as §1
Staphylococcus aureus [5] = assay: Bactericidal killing activity against 6 log10 CFU/ml Staphylococcus aureus Mu3 at MIC by time-kill curve analysis; type: functional; summary of the method: as §1
Staphylococcus aureus [6] = assay: Bactericidal killing activity against 6 log10 CFU/ml Staphylococcus aureus Mu50 at 4 times MIC by time-kill curve analysis; type: functional; summary of the method: as §1
Staphylococcus aureus [7] = assay: Bactericidal killing activity against Staphylococcus aureus Mu3 at 10 times MIC; type: functional
Summary of the method: (§2)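 Time-kill in Mueller-Hinton broth with Mg 12.5 mg/liter and Ca 25 mg/liter, run in triplicate. Drug at 0.5×, 1×, 4× and 10× MIC. Starting inocula ~6 log10 CFU/ml (5 × 10⁵ to 10⁶) or 8–9 log10 CFU/ml. Samples taken at 0, 1, 4, 8 and 24 h, diluted in cold 0.9% NaCl (filtered if carryover was possible), then spiral plated. Detection limit 2 log10 CFU/ml. Bactericidal = 99.9% kill.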

Staphylococcus aureus [8] = assay: Antibacterial activity against Staphylococcus aureus Mu50 assessed as bacterial density after 24 hrs by time-kill curve analysis; type: functional; summary of the method: as §2
Staphylococcus aureus [9] = assay: Bactericidal killing activity against 8 to 9 log10 CFU/ml Staphylococcus aureus Mu3 at MIC by time-kill curve analysis; type: functional; summary of the method: as §2
Staphylococcus aureus [10] = assay: Post antibiotic effect on vancomycin-resistant Staphylococcus aureus PA after 0.5 hrs; type: functional, organism-based
Summary of the method: (§3)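 Cultures exposed for 0.5 h at 1×, 2× and 4× MIC, then drug removed by washing, dilution, filtration or inactivation. PAE = T − C, where each is the time for counts to rise 1 log10 above the count right after drug removal, for treated (T) and untreated control (C) cultures.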

Staphylococcus aureus [11] = assay: Post antibiotic effect on vancomycin-resistant Staphylococcus aureus MI after 0.5 hrs; type: functional, organism-based; summary of the method: as §3
Staphylococcus aureus [12] = assay: Post antibiotic effect on Staphylococcus aureus Mu3 after 0.5 hrs; type: functional, organism-based
Summary of the method: (§4)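 Exposure for 0.5 h at 1×, 2× and 4× MIC, then rapid drug removal by washing, dilution, filtration or inactivation. PAE = T − C: time for treated culture to rise 1 log₁₀ CFU/ml after removal, minus the same for an untreated control. Reported as average ± standard deviation.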

Staphylococcus aureus [13] = assay: Post antibiotic effect on Staphylococcus aureus Mu50 after 0.5 hrs; type: functional, organism-based; summary of the method: as §4
Staphylococcus aureus [14] = assay: Bactericidal killing activity of vancomycin-intermediate Staphylococcus aureus at 10 times MIC by time kill curve analysis; type: functional; summary of the method: as §1
Staphylococcus aureus [15] = assay: Bactericidal killing activity against Staphylococcus aureus Mu3 at 4 times MIC; type: functional; summary of the method: as §1
Staphylococcus aureus [16] = assay: Bactericidal killing activity against Staphylococcus aureus Mu3 at MIC; type: functional; summary of the method: as §1
Staphylococcus aureus [17] = assay: Bactericidal killing activity against Staphylococcus aureus Mu3 at 0.5 times MIC; type: functional; summary of the method: as §1
Staphylococcus aureus [18] = assay: Bactericidal killing activity of vancomycin-resistant Staphylococcus aureus by time kill curve analysis; type: functional, organism-based; summary of the method: as §2
Staphylococcus aureus [19] = assay: Bactericidal killing activity of vancomycin-intermediate Staphylococcus aureus by time kill curve analysis; type: functional, organism-based; summary of the method: as §1
Staphylococcus aureus [20] = assay: Bactericidal killing activity of heterogenous vancomycin-intermediate Staphylococcus aureus by time kill curve analysis; type: functional, organism-based; summary of the method: as §1
Staphylococcus aureus [21] = assay: Bactericidal killing activity against Staphylococcus aureus Mu50 at 4 times MIC; type: functional; summary of the method: as §2
Staphylococcus aureus [22] = assay: Bactericidal killing activity against Staphylococcus aureus Mu50 at MIC; type: functional; summary of the method: as §2
Staphylococcus aureus [23] = assay: Antibacterial activity against Staphylococcus aureus Mu3 assessed as bacterial density after 8 hrs by time-kill curve analysis; type: functional; summary of the method: as §1
Staphylococcus aureus [24] = assay: Antibacterial activity against Staphylococcus aureus Mu50 assessed as bacterial density after 8 hrs by time-kill curve analysis; type: functional; summary of the method: as §2
Staphylococcus aureus [25] = assay: Bactericidal killing activity of heterogenous vancomycin-intermediate Staphylococcus aureus at 10 times MIC by time kill curve analysis; type: functional; summary of the method: as §1

`CC(=O)NC[C@H]1CN(c2ccc(N3CCOCC3)c(F)c2)C(=O)O1` [LINEZOLID] gave an MIC50 (Staphylococcus aureus [1]) of 1 µg/mL (≈ 2.96 µM), an MIC90 (Staphylococcus aureus [1]) of 2 µg/mL (≈ 5.93 µM) and an MBC50 (Staphylococcus aureus [2]) of 8 µg/mL (≈ 23.7 µM). The MBC90 (Staphylococcus aureus [2]) was 64 µg/mL (≈ 190 µM).

In the case of `C[C@H](CCCO)[C@H]1CC[C@H]2[C@@H]3[C@H](OCCCN)CC4C[C@H](OCCCN)CC[C@]4(C)[C@H]3C[C@H](OCCCN)[C@]12C.Cl` (stereo partly drawn), the MIC50 (Staphylococcus aureus [1]) is reported as 4 µg/mL, the MIC90 (Staphylococcus aureus [1]) is reported as 8 µg/mL and the MBC50 (Staphylococcus aureus [2]) is reported as 8 µg/mL. It also gave an MBC90 (Staphylococcus aureus [2]) of 8 µg/mL.

With `CN[C@H](CC(C)C)C(=O)N[C@H]1C(=O)N[C@@H](CC(N)=O)C(=O)N[C@H]2C(=O)N[C@H]3C(=O)N[C@H](C(=O)N[C@H](C(=O)O)c4cc(O)cc(O)c4-c4cc3ccc4O)[C@H](O)c3ccc(c(Cl)c3)Oc3cc2cc(c3O[C@@H]2O[C@H](CO)[C@@H](O)[C@H](O)[C@H]2O[C@H]2C[C@](C)(N)[C@H](O)[C@H](C)O2)Oc2ccc(cc2Cl)[C@H]1O` [VANCOMYCIN] the MIC50 (Staphylococcus aureus [1]) was 4 µg/mL (≈ 2.76 µM), the MIC90 (Staphylococcus aureus [1]) was 8 µg/mL (≈ 5.52 µM) and the MBC50 (Staphylococcus aureus [2]) was 8 µg/mL (≈ 5.52 µM). The MBC90 (Staphylococcus aureus [2]) was 8 µg/mL (≈ 5.52 µM).

With `CCCCCCCCNCCC[C@@H](C)[C@H]1CC[C@H]2[C@@H]3[C@H](OCCCN)CC4C[C@H](OCCCN)CC[C@]4(C)[C@H]3C[C@H](OCCCN)[C@]12C.Cl.Cl.Cl.Cl` (stereo partly drawn) the T99.9% (Staphylococcus aureus [3]) was “>=24 hr”, the log10CFU/ml (Staphylococcus aureus [4]) was -3.75 and the T99.9% (Staphylococcus aureus [5]) was 8 h. For the same compound, the T99.9% (Staphylococcus aureus [6]) was 4 h, the T99.9% (Staphylococcus aureus [7]) was 1 h and the log10CFU/ml (Staphylococcus aureus [8]) was -3.75. The T99.9% (Staphylococcus aureus [9]) was “>=24 hr”, the Post anitbiotic effect (Staphylococcus aureus [10]) was “Dose-dependent effect” and the Post anitbiotic effect (Staphylococcus aureus [11]) was “Dose-dependent effect”. For the same compound, the Post anitbiotic effect (Staphylococcus aureus [12]) was “Dose-dependent effect”, the Post anitbiotic effect (Staphylococcus aureus [13]) was “Dose-dependent effect” and the T99.9% (Staphylococcus aureus [14]) was 1 h. It also gave an MIC50 (Staphylococcus aureus [1]) of 1 µg/mL, an MIC90 (Staphylococcus aureus [1]) of 1 µg/mL and an MBC50 (Staphylococcus aureus [2]) of 1 µg/mL. The MBC90 (Staphylococcus aureus [2]) was 1 µg/mL, the T99.9% (Staphylococcus aureus [15]) was 4 h and the T99.9% (Staphylococcus aureus [16]) was 8 h. The T99.9% (Staphylococcus aureus [17]) was 24 h, the Activity (Staphylococcus aureus [18]) was “Dose-dependent effect” and the Activity (Staphylococcus aureus [19]) was “Dose-dependent effect”. The Activity (Staphylococcus aureus [20]) was “Dose-dependent effect”, the T99.9% (Staphylococcus aureus [21]) was 4 h and the T99.9% (Staphylococcus aureus [22]) was 8 h. The log10CFU/ml (Staphylococcus aureus [23]) was -3.4, the log10CFU/ml (Staphylococcus aureus [24]) was -3.4 and the T99.9% (Staphylococcus aureus [25]) was 1 h.

With `CCCCCCCCCC(=O)N[C@@H](Cc1c[nH]c2ccccc12)C(=O)N[C@H](CC(N)=O)C(=O)N[C@@H](CC(=O)O)C(=O)N[C@@H]1C(=O)NCC(=O)N[C@@H](CCCN)C(=O)N[C@@H](CC(=O)O)C(=O)N[C@H](C)C(=O)N[C@@H](CC(=O)O)C(=O)NCC(=O)N[C@H](CO)C(=O)N[C@@H]([C@H](C)CC(=O)O)C(=O)N[C@@H](CC(=O)c2ccccc2N)C(=O)O[C@@H]1C` the MIC50 (Staphylococcus aureus [1]) was 0.5 µg/mL (≈ 0.309 µM), the MIC90 (Staphylococcus aureus [1]) was 1 µg/mL (≈ 0.617 µM) and the MBC50 (Staphylococcus aureus [2]) was 0.5 µg/mL (≈ 0.309 µM). For the same compound, the MBC90 (Staphylococcus aureus [2]) was 1 µg/mL (≈ 0.617 µM).
